# EBI2 block: blocks human EBI2 receptor beta-arrestin signaling; P32249; EBI2 beta-arrestin recruitment, luminescence, 7a,25-OHC stimulated; inhibition, % at 5 µM; 0.81% of 360,000 active; in the data active = inhibition above about 38%;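 note: enzyme fragment complementation signal reports receptor beta-arrestin coupling in cells; 0% = agonist plus DMSO wells and 100% = wells without agonist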
# Exocytosis inh: blocks lytic granule exocytosis; TALL-104 LAMP-1 surface exposure, flow cytometry; cells stimulated with thapsigargin and PMA; 0.66% of 360,000 active; inhibition, % at 10 µM;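 active = inhibition above about 55%, limit read from the data; inconclusive = no clear call, values can overlap the other calls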
# Myeloid diff 2: promotes myeloid progenitor differentiation | ER-HoxA9 myeloid progenitors, lysozyme-GFP differentiation, flow cytometry | calls only at 10 µM | 1% of 360,000 active | AID 624256;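 active = normalized GFP-positive differentiation at or above the plate's own cutoff, the solvent-only control mean plus 3 SD; inconclusive = no clear call, values can overlap the other calls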;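 note: cells exposed to compound for four days before flow analysis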
# MC4R barr agon: activates human MC4R beta-arrestin recruitment; 0.98% of 360,000 active; AID 540308; U2OS MC4R beta-arrestin complementation, luminescence; percent of melanotan II response, DMSO zero; P32245; activation, % at 8.9 µM;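 active = activation above a per-plate cutoff, the mean activation of sample wells on that plate plus 3 SD, cut at about 8% in these data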
# Target sequence (P32245 whole entry, looked up): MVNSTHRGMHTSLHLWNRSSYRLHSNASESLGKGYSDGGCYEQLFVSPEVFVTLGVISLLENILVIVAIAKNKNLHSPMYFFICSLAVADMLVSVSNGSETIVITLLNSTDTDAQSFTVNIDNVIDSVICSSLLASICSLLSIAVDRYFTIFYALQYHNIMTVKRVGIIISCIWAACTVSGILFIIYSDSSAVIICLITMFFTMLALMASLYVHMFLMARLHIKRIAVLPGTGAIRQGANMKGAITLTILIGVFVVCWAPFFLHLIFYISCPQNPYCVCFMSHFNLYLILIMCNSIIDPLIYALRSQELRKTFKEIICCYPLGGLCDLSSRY
# MC4R antagonist: human MC4R antagonism in cAMP assay; MC4R-expressing cells, MTII-stimulated cAMP, LANCE TR-FRET; P32245; 0.48% of 360,000 active; inhibition, % at 6.5 µM;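 active = inhibition above its plate's cutoff, the mean of tested wells on that plate plus 3 SD, cut at about 29% in these data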;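 note: 0% = Melanotan II alone and 100% = Melanotan II plus saturating MCL0020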
#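 Test system: U2OS cells stably expressing human melanocortin 4 receptor (MC4R); also added: Melanotan II challenge; compound: 6.5 µM single dose; timing: 30-min compound preincubation, 1-h Melanotan II challenge, 1-h detection, room temperature; signal: Eu-cAMP/anti-cAMP TR-FRET, emission 671 nm; repeats: one well per compound, no replicates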
# An asterisk follows results filed as active; i = inactive; ? = inconclusive; / = no result shown; + = active, no number. Compounds with a hit are over-represented: about 3.7% of the library has one in this group of screens.
SMILES,EBI2 block,Exocytosis inh,Myeloid diff 2,MC4R barr agon,MC4R antagonist
Cc1cccc(N2CCN(S(=O)(=O)c3ccc(-c4ccc(=O)[nH]n4)o3)CC2)c1C,12.2,-4.8,i,8.3*,16.1
CCN(Cc1ccccc1)S(=O)(=O)c1ccc(F)cc1,-7.7,25.4,i,2.9,5.2
Cc1ccc(NC(=O)CNc2cccc(S(=O)(=O)N3CCOCC3)c2)cc1F,1.8,-5.6,i,-1.1,3.2
CCN(C(=O)C(C)Cl)c1ccccc1 (stereo not drawn),0.6,-11.5,i,-0.7,6.3
CCc1ccc(S(=O)(=O)/N=C2/C=C(Sc3ncn[nH]3)C(=O)c3ccccc32)cc1,3.4,97.7*,i,-1.0,60.0*
CCC(=O)Oc1ccc(NC(=O)CSCc2ccccc2)cc1,-14.9,-9.4,i,0.5,-7.5
COc1cc2c3nnc(-c4ccc(F)cc4)c-3cn(Cc3ccccc3F)c2cc1OC,-12.9,-1.3,+,11.8*,2.2
COc1ccc(N2CCN(C(=O)C(=O)c3cn(CC(=O)N4CCCCCC4)c4ccccc34)CC2)cc1,7.3,-0.9,+,-1.8,0.1
Cc1cnc(NC(=O)CC2OC(=O)c3ccccc32)s1 (stereo not drawn),-6.1,13.6,i,-3.4,-0.3
Cc1ccc([N+](=O)[O-])cc1N/C=C1\CCc2ccccc2C1=O,-7.8,57.1*,i,-3.2,-0.3
O=c1c2ccccc2sc2ccc(NCCCN3CCOCC3)cc12,-7.0,-1.3,+,0.4,4.1
OC[C@@H]1CC[C@@H](Cc2ccc(-c3ccccc3)cc2)O1,-0.5,1.2,i,-0.9,-4.4
Cn1cc([C@]2(O)C(=O)Nc3ccc(Br)cc32)c2ccccc21,-0.8,17.6,i,/,/
CNS(=O)(=O)c1cccc(C(=O)OC2CCOC2=O)c1 (stereo not drawn),1.6,-1.4,i,-2.2,-3.9
COc1cc(-c2c(C(C)=O)c(C)nc3c2C(=O)c2ccccc2-3)cc(OC)c1OC,11.6,-2.7,i,-0.1,2.3
O=C(CC1CCCC1)N1CCN(S(=O)(=O)c2ccccc2)CC1,-6.4,-2.9,+,0.0,4.0
COc1ccc2[nH]cc(/C=C/c3cc[n+](C)cc3)c2c1,2.4,-1.3,+,0.1,-21.4
CCOC(=O)C1(Cc2cccc(OC)c2)CCN(Cc2cc(OC)ccc2OC)CC1,14.9,1.7,i,1.7,3.0
COc1cc2c(cc1O)CC[n+]1cc3c(OC)c(OC)ccc3cc1-2,-4.9,-0.7,i,-0.9,-24.4
C=CC[C@@H](CC(=O)N(CCO)Cc1ccccc1)C(=O)N[C@@H](COC(=O)[C@@H](CC=C)Cc1ccc(F)cc1)Cc1c[nH]c2ccccc12,7.4,15.8,i,1.8,20.2
CC(=O)Nc1cc(-c2cccc(NS(C)(=O)=O)c2)cn2c(-c3cccc(C(C)=O)c3)cnc12,17.3,12.9,i,1.8,17.2
CCN1CCc2c(sc(NC(=O)Nc3ccc(Cl)c(Cl)c3)c2C(N)=O)C1,-18.4,8.8,+,-1.3,5.1
Cc1ccc(-c2nc(N/N=C/c3ccccc3[N+](=O)[O-])c3ccccc3n2)cc1,19.6,-1.0,+,5.4,1.5
Cc1ccc(S(=O)(=O)NC2=C(N3CCN(Cc4ccccc4)CC3)C(=O)c3ccccc3C2=O)cc1,2.0,-0.1,+,-4.3,-3.6
CCOC(=O)/C(C#N)=C/c1c(N2CCN(C)CC2)nc2c(C)cccn2c1=O,-11.5,-2.0,i,-0.5,15.4
SMILES,EBI2 block,Exocytosis inh,Myeloid diff 2,MC4R barr agon,MC4R antagonist
CC1=C(C(=O)Nc2cccc(C(=O)NC3CCCC(C)C3C)c2)SCCO1 (stereo not drawn),10.6,12.1,+,0.1,10.9
O=C(NCCc1ccc(Cl)cc1)c1nnc(Cc2ccc(Cl)cc2)o1,22.9,-5.8,i,0.3,0.8
CCOC(=O)NC(=O)CSc1nc(C)cc(C(F)(F)F)c1C#N,-7.4,2.5,+,-1.1,-0.4
O=C(CSc1ccccn1)Nc1cccc(NC(=O)CSc2ccccn2)n1,-0.8,5.6,i,9.1*,-1.1
Cc1cccc(Cl)c1NC(=O)NCCCN1CCCCC1C (stereo not drawn),-1.9,-4.6,i,/,/
COc1cccc(-c2sc3cc(OC)c(OC)cc3c2-c2ccc(OCCN3CCCCC3)cc2)c1,3.2,61.9*,i,11.3*,14.0
Fc1ccccc1C1c2[nH]c3ccccc3c2CCN1Cc1ccoc1 (stereo not drawn),2.2,6.5,i,5.3,8.6
O=C(N/N=C/c1cc([N+](=O)[O-])ccc1O)c1cccc2cc[nH]c12,63.4*,-1.6,/,-1.5,3.5
COc1cc(CNc2ccc(N3CCCC3)cc2)cc(Cl)c1OC,-10.3,0.7,+,-3.0,-34.2
CCOC(=O)c1c(C)nc2sc(C(=O)Nc3ccccc3)c(N)c2c1-c1ccc(OC)cc1,36.8,13.4,+,-0.5,4.9
N#Cc1ccc(-c2cccnc2)nc1SCc1ccc(Cl)c(Cl)c1,26.9,-0.5,i,7.6,-35.0
CCN(CC)c1ccc(C=C2SC(=S)NC2=O)cc1,16.6,7.7,+,-3.0,10.3
CCn1c2ccc(F)cc2c2nc3ccccc3nc21,9.0,21.5,+,0.3,-7.9
Cc1cccc(NS(=O)(=O)c2ccc(C)c(C(=O)NNC(=O)c3csc(N4CCOCC4)n3)c2)c1,1.9,6.7,i,0.2,3.1
O=C(CNc1ccc(Br)cc1)c1ccccc1,31.2,2.9,i,1.0,12.4
O=C(c1ccc(NS(=O)(=O)c2ccc3c(c2)OCCO3)cc1)N1CCCCC1,-10.6,4.7,i,0.1,15.0
O=C(COC(=O)[C@H](Cc1ccccc1)NC(=O)c1ccco1)Nc1ccccc1,3.2,0.4,i,-1.9,13.2
CCN1/C(=C/c2ccc3cc(C)ccc3[n+]2C)Sc2ccc3sccc3c21,-3.9,61.5*,i,5.3,13.7
O=C(O)CCCN1C(=O)/C(=C/c2ccc(-c3nc4ccccc4s3)o2)SC1=S,53.0*,65.8*,/,-1.6,12.5
CC(C)Oc1ccc(C(=O)Nc2cccc(S(=O)(=O)N3CCCC3)c2)cc1,6.5,-0.3,i,1.9,9.6
O=C(c1ccccc1)N1CCN(C(=O)c2cccnc2)CC1,-5.1,-18.6,+,-0.6,5.5
N#Cc1ccccc1Cn1cc(/C=C/[N+](=O)[O-])c2ccccc21,-40.3,60.9*,i,-1.3,3.4
CN(Cc1cn(Cc2cccc(C(F)(F)F)c2)nn1)C1CN(Cc2cn(Cc3cccc(C(F)(F)F)c3)nn2)S(=O)(=O)C1 (stereo not drawn),-6.0,-0.4,i,/,/
COC(=O)c1cc2sccc2n1CC(=O)N1CCCc2ccccc21,-6.9,-1.5,i,-0.1,7.6
COc1ccc(NC(=O)CN(C)C(=O)C(Sc2ccccc2)c2ccccc2)cc1 (stereo not drawn),2.9,-4.2,i,2.0,8.4
CNC(=O)C1(c2ccccc2)CCCCC1,-2.7,-4.0,i,-2.3,6.4
O=C1CCCC2=C1C(c1ccc(O)c(Br)c1)C1=C(CCCC1=O)N2c1ccccc1,-5.5,-2.8,+,-5.2,23.2
C=CCCC(=O)Nc1nc(C)c(-c2csc(Nc3ccccc3OC)n2)s1,-0.5,3.8,i,-1.1,-7.2

# Screening data from PubChem BioAssay.
